The results in this text go back to ChEMBL document CHEMBL5346868 (Eur J Med Chem, 2023).

Data set [1] has as its system Enterovirus A71. The data set can be described thus: Antiviral activity against human enterovirus 71 infected in african green monkey vero cells. It counts as functional, organism-based. As to conditions: Enterovirus A.
The subject of data set [2] is Enterovirus A71. The data set can be described thus: Antiviral activity against human enterovirus 71 BrCr infected in human RD cells measured by colorometric based MTS/PMS method. In kind it is functional, organism-based. As to conditions: Enterovirus A. The procedure, abridged: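 EV71 BrCr in confluent RD cells (MEM, 10% heat-inactivated FBS) infected with ~100 CCID50 and given a compound dilution series. Incubation was 3 days at 37 °C, 5% CO2, with residual viability read by MTS. EC50 is the concentration giving 50% antiviral effect. Toxicity was run in parallel on treated uninfected cells. Values are means of ≥2 independent experiments.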

The test system of data set [3] is Enterovirus A71. Kind of data set: Antiviral activity against human Enterovirus 71 BrCr infected in human RD cells assessed as reduction of virus induced cytopathic effect incubated for 3 days by MTS assay. It counts as functional, organism-based. As to conditions: Enterovirus A, 72 h. In outline: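 Confluent RD cells (EMEM, 10% heat-inactivated FBS) are infected with ~100 CCID50 of EV71 BrCr and treated with a compound dilution series. After 3 days at 37 °C, 5% CO2, residual viability is measured by MTS. EC50 is the concentration giving 50% antiviral effect, from at least 2–3 independent experiments.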
(In general: Cytopathic effects are the visible damage that an infection or toxin causes in cultured cells.)

Data set [4] in a line: Cytotoxicity against human RD cells by MTS assay. It counts as toxicity, cell-based. In outline:
(§1)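 Treated, uninfected RD or HeLa cells are run alongside the matching enterovirus CPE assays, with viability read by MTS. CC50 is the concentration giving a 50% adverse effect on host cells.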
Background: Tetrazolium assays rely on reduction of a dye to a coloured formazan, in cell work by metabolically active cells.

A short description of data set [5]: Selectivity index, ratio of CC50 for human RD cells to EC50 for antiviral activity against human Enterovirus 71. In kind it is toxicity. As to conditions: read-out: Ratio CC50/EC50. In outline:
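SI is calculated as CC50 on uninfected RD cells divided by EC50 in the 3-day EV71 BrCr CPE-reduction MTS assay.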

Data set [6] concerns SARS-CoV-2. The data set can be described thus: Antiviral activity against SARS-CoV-2 BetaCoV/Belgium/GHB-03021/2020 infected in african green monkey Vero cells assessed as decline in virus induced cytopathogenicity measured after 4 days by argon laser scanning microscopic analysis. As to conditions: Severe acute respiratory syndrome coronavirus 2, BetaCoV/Belgium/GHB-03021/2020, Vero, 96 h. In kind it is functional, organism-based.

Data set [7] relates to Zika virus. The data set can be described thus: Antiviral activity against ZIKV MR766 infected in african green monkey Vero E6 cells assessed as decline in virus induced cytopathogenicity measured after 5 days by MTS based microscopic analysis. In kind it is functional, organism-based. The following applies: MR766, Vero C1008, 120 h. In outline: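 Vero E6 cells (10^4/well) are seeded in MEM with 2% FCS and left to adhere overnight. Cells are then infected with ZIKV MR766 (passaged in C6/36 cells) and given 2-fold serial compound dilutions. After 5 days, CPE is scored by MTS and by microscopy of fixed, stained cells. EC50 is the 50% antiviral effect.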

Data set [8] can be described thus: Cytotoxicity against african green monkey Vero E6 cells by MTS assay. As to conditions: chlorocebus sabaeus. It counts as toxicity, cell-based, Vero C1008. The procedure, abridged:
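Cytotoxicity is measured on treated, uninfected Vero E6 cells in parallel with the antiviral assays, using a standard MTS assay. CC50 is the concentration causing a 50% adverse effect on host cells.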

The test system of data set [9] is Enterovirus A71. Kind of data set: Antiviral activity against human enterovirus 71 87-2008. As to conditions: Enterovirus A. In kind it is functional, organism-based.
Data set [10] deals with Coxsackievirus B3. Kind of data set: Antiviral activity against Coxsackievirus B3 infected in african green monkey Vero cells assessed as reduction of virus induced cytopathic effect incubated for 3 days by MTS assay. It counts as functional, organism-based. As to conditions: Enterovirus B, 72 h. In outline:
(§2)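 Same setup as the EV71 assay: confluent monolayers (Vero A for CVB3; HeLa for CVA21, EV68, HRV-A02, HRV-B14) are infected with virus and treated with a compound dilution series. Incubation is 3 days at 37 °C, 5% CO2, and residual viability is read by MTS. EC50 is the 50% effective concentration, mean of at least 2 independent experiments.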

Data set [11] is described as follows: Cytotoxicity against african green monkey Vero cells by MTS assay. It counts as toxicity, cell-based. As to conditions: chlorocebus sabaeus.
Data set [12] concerns Coxsackievirus A21. The data set can be described thus: Antiviral activity against Coxsackievirus 21 infected in human HeLa cells assessed as reduction of virus induced cytopathic effect incubated for 3 days by MTS assay. It counts as functional, organism-based. The following applies: Enterovirus C, 72 h. In outline:
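HeLa cells infected with coxsackievirus A21 (~100 CCID50) and treated with a compound dilution series, as in the EV71 set-up. Incubation was 3 days at 37 °C, 5% CO2, with residual viability quantified by MTS. EC50 is the concentration giving 50% antiviral effect. Values are means of ≥2 independent experiments.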

Data set [13] has as its system enterovirus D68. Kind of data set: Antiviral activity against Human enterovirus 68 infected in human HeLa cells assessed as reduction of virus induced cytopathic effect incubated for 3 days by MTS assay. As to conditions: Enterovirus D, 72 h. In kind it is functional, organism-based. The procedure, abridged:
as §2

Data set [14] concerns rhinovirus A2. The data set can be described thus: Antiviral activity against Human rhinovirus 2 infected in human HeLa cells assessed as reduction of virus induced cytopathic effect incubated for 3 days by MTS assay. In kind it is functional, organism-based. The following applies: Rhinovirus A, 72 h. The procedure, abridged:
as §2

The subject of data set [15] is rhinovirus B14. The data set can be described thus: Antiviral activity against Human rhinovirus 14 infected in human HeLa cells assessed as reduction of virus induced cytopathic effect incubated for 3 days by MTS assay. It counts as functional, organism-based. The following applies: Rhinovirus B, 72 h. The procedure, abridged: as §2
Data set [16] can be described thus: Cytotoxicity against human HeLa cells by MTS assay. In kind it is toxicity, cell-based. The procedure, abridged:
as §1

The target in data set [17] is METTL3/METTL14 (Homo sapiens, UniProt Q86U44). Kind of data set: Inhibition of human recombinant full length METTL3/human N-terminal FLAG-tagged METTL14 expressed in SF9 cells assessed as methyltransferase residual activity using ssRNA 5'-rUrArC rArCrU rCrGrA rUrCrU rGrGrA rCrUrA rArArG rCrUrG rCrUrC -3' as substrate incubated for 20 mins followed by H-SAM addition measured after 2 hrs by radio isotope reaction system analysis. In outline: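 Compound is pre-incubated for 20 min at room temperature, then 1 μM [3H-methyl]SAM is added for 2 h at room temperature. Activity is reported as % remaining, screened at 100 μM, with IC50 from curve fits.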

Data set [18] has as its system Enterovirus A71. Kind of data set: Antiviral activity against human enterovirus 71. It counts as functional, organism-based. As to conditions: Enterovirus A.

Bounds are passed on as bounds.

METTL3/METTL14, sequence (Q86U44 whole entry): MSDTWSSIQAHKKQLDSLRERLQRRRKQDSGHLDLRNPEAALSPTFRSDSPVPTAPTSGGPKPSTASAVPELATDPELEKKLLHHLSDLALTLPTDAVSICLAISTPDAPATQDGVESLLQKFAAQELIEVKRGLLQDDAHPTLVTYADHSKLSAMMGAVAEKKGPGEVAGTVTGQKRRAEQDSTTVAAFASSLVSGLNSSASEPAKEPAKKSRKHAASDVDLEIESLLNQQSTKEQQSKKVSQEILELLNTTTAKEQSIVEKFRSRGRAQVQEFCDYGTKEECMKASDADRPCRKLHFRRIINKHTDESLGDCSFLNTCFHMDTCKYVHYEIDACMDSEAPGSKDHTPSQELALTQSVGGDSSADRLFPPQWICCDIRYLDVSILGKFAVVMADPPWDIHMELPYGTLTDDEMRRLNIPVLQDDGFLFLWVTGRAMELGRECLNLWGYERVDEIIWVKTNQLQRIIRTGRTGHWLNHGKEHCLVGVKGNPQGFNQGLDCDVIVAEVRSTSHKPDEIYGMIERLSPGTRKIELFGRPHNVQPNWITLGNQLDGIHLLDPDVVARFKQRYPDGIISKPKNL
METTL3/METTL14, sequence (Q9HCE5 whole entry, further chain): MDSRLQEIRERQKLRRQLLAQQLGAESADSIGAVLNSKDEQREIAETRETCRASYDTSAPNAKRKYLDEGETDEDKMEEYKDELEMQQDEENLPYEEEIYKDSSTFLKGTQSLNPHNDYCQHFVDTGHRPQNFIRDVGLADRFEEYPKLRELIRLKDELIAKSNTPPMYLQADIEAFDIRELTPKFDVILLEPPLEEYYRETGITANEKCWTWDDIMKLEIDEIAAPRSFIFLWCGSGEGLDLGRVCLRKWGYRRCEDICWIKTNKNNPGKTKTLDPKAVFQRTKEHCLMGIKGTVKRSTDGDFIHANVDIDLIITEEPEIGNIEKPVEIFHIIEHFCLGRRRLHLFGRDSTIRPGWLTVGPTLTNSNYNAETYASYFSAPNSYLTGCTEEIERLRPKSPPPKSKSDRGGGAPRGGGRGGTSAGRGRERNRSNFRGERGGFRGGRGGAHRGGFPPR

The term EC50 denotes the concentration giving half of the maximal effect. `C#C[C@@]1(O)[C@H](O)[C@@H](CO)O[C@H]1n1ccc2c(N)ncnc21` showed an EC50 in data set [1] of 0.625 µM.

By CC50 is commonly meant the concentration that lowers cell viability or growth by half. Consider `OC[C@H]1O[C@@H](n2cnc3c(NCc4cccc(C(F)(F)F)c4)ncnc32)[C@H](O)[C@@H]1O`, for which the EC50 in [2] is 0.068 µM; in [3], 0.036 µM; in data set [6] it was over 100 µM; in data set [7] it was over 100 µM. In addition, the CC50 in data set [4] and in [8] was over 100 µM in each case. Further, the selectivity ratio in data set [5] is over 2770.

As to `CCC(CC)COC(=O)[C@H](C)N[P@](=O)(OC[C@H]1O[C@@](C#N)(c2ccc3c(N)ncnn23)[C@H](O)[C@@H]1O)Oc1ccccc1`, the EC50 in data set [9] stood at 0.991 µM; in data set [6], 0.058 µM. In [8], this molecule displayed a CC50 of over 10 µM.

As for `CC(Nc1ncnc2c1ncn2[C@@H]1O[C@H](CO)[C@@H](O)[C@H]1O)c1cccc(Cl)c1` (stereo partly drawn), the EC50 is 1.07 µM in [3]; over 100 µM in data set [6]; over 100 µM in data set [7]; over 100 µM in [10]; over 100 µM in data set [12]; over 100 µM in [13]. The EC50 in data set [14] and in data set [15] was over 100 µM throughout. For the same molecule, the CC50 in data set [4], in data set [8], in data set [11] and in [16] was over 100 µM each time. The selectivity ratio in data set [5] is over 93.5.

By IC50 is commonly meant the concentration at which inhibition is half-maximal. As to `OC[C@H]1O[C@@H](n2ccc3c(NCc4cccc(C(F)(F)F)c4)ncnc32)[C@H](O)[C@@H]1O`, the EC50 was 0.101 µM in data set [3]; over 100 µM in [6]; over 100 µM in [7]; over 100 µM in [10]; 19.9 µM in data set [12]; 91.2 µM in [13]. Also, the EC50 in data set [14] and in data set [15] was over 100 µM in each case. For the same molecule, the CC50 in data set [4], in data set [8], in [11] and in [16] was over 100 µM throughout. Besides, the selectivity ratio in data set [5] is over 1070. The IC50 in [17] worked out at 129 µM.

Consider `OC[C@H]1O[C@@H](n2ccc3c(NCc4cccc(Cl)c4)ncnc32)[C@H](O)[C@@H]1O`, for which the EC50 is 0.065 µM in data set [3], over 100 µM in data set [6] and over 100 µM in data set [7]. Further, the cytotoxic concentration (CC50) in [4] is over 20 µM; in data set [8], over 100 µM. Besides, in data set [5], the selectivity ratio is over 301. Moreover, the IC50 in [17] came out at 58.8 µM.

`CSC[C@H]1O[C@@H](n2cnc3c(NCc4cccc(Cl)c4)ncnc32)[C@H](O)[C@@H]1O`: the EC50 was 0.53 µM in data set [3], over 100 µM in data set [6] and over 100 µM in [7]. In addition, the CC50 in [4] is over 20 µM; in data set [8] it was over 100 µM. The selectivity ratio in data set [5] was over 37.7. Further, the 50% inhibitory concentration (IC50) in data set [17] turned out to be 184 µM.

In turn, `OC[C@H]1O[C@@H](n2cnc3c(NCc4ccccc4)ncnc32)[C@H](O)[C@@H]1O` [N6-BENZYLADENOSINE] came in with an EC50 in data set [18] of 0.28 µM.
